Results on 16 compounds are retold here after ChEMBL document CHEMBL1221229, “Phloroglucinol glycosides from the fresh fruits of Eucalyptus maideni” (J Nat Prod, 2010).

Calls of active or inactive are those of the source. No cut-off for these calls is given here.

Data set [1] can be described thus: Cytotoxicity against african green monkey Vero cells after 3 days by MTT assay. The class given is cell-based. The following applies: chlorocebus sabaeus, read-out: MNCC. In outline:
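Confluent Vero monolayers in 96-well plates were exposed in triplicate to serial sample dilutions in DMEM with 2% FBS (pH 7.2) for 3 days. MTT (5 mg/mL in PBS) was added for 4 h, and formazan was dissolved in DMSO with OD read at 540/630 nm. The value is the maximal concentration without cytotoxic effect relative to medium control.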
In general terms: Tetrazolium assays rely on reduction of a dye to a coloured formazan, in cell work by metabolically active cells.

Data set [2] deals with Human alphaherpesvirus 1. In words: Antiviral activity against HSV1 infected african green monkey Vero cells assessed as reduction of plaque formation after 3 days by using crystal violet stain. The class given is functional, organism-based. In outline:
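Vero cells in 24-well plates, grown 24 h, then infected with 30 PFU HSV-1 alongside serial sample dilutions in DMEM with 2% FBS (pH 7.2, NaHCO3/Hepes). The wells were overlaid with 1% methylcellulose medium and incubated 3 days. Monolayers were formalin-fixed and crystal violet-stained, and plaques counted by microscope. The 100% plaque-reducing concentration was read from graphic plots. Aciclovir was the positive control.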

Take `O=c1cc(-c2cc(O)c(O)c(O[C@@H]3O[C@H](CO)[C@@H](O)[C@H](O)[C@H]3O)c2)oc2cc(O)cc(O)c12`: the MNTC at 72 h in data set [1] is 430 µM. Besides, the inhibition entry in data set [2] was “inactive”. `O=c1cc(-c2ccc(O)c(O[C@@H]3O[C@H](CO)[C@@H](O)[C@H](O)[C@H]3O)c2)oc2cc(O)cc(O)c12`: the MNTC at 72 h in data set [1] came to 450 µM. Moreover, the inhibition result in data set [2] is “inactive”. On to `COc1c(O)cc2c(=O)oc3c(O[C@@H]4O[C@@H](C)[C@H](O)[C@@H](O)[C@H]4O)c(O)cc4c(=O)oc1c2c34`, for which the MNTC at 72 h in data set [1] turned out to be 430 µM. The inhibition result in data set [2] was “inactive”. For `O=C[C@H](O)[C@@H](O)[C@H](O)[C@H](O)COC(=O)c1cc(O)c(O)c(O)c1`, the MNTC at 72 h in data set [1] was found to be 9 µM. Besides, the inhibition entry in data set [2] is “inactive”. The corresponding values for `O=c1c(O[C@@H]2O[C@H](CO)[C@@H](O)[C@H](O)[C@H]2O[C@@H]2OC[C@@H](O)[C@H](O)[C@H]2O)c(-c2ccc(O)c(O)c2)oc2cc(O)cc(O)c12` are 370 µM and “inactive”. Regarding `CC(C)(O)[C@H]1CC=C(C(=O)OC[C@H]2O[C@@H](OC(=O)[C@H]3CC[C@H](C(C)(C)O)CC3)[C@H](O)[C@@H](O)[C@@H]2O)CC1`, the inhibition result in data set [2] was “inactive”. For the compound `CC(C)(O)[C@H]1CC=C(C(=O)OC[C@H]2O[C@@H](Oc3c(O)cc(C(=O)O)cc3O)[C@H](O)[C@@H](O)[C@@H]2O)CC1`, the inhibition entry in data set [2] was “inactive”. The same measure, in the same setting: for `CC(C)(O)[C@H]1CC=C(C(=O)OC[C@H]2O[C@@H](Oc3cc(C(=O)O)cc(O)c3O)[C@H](O)[C@@H](O)[C@@H]2O)CC1` the value was “inactive”. In the case of `COc1cc([C@@H]2c3cc(O)c(OC)cc3C[C@H](CO)[C@H]2CO[C@@H]2O[C@H](CO)[C@@H](O)[C@H](O)[C@H]2O)ccc1O`, the inhibition entry in data set [2] is “inactive”. Take `CC(C)(O)C1CC=C(C(=O)O)CC1` (racemic): the MNTC at 72 h in data set [1] was > 1090 µM. In data set [2], the inhibition entry was “inactive”. For `O=C(O)c1cc(O)c(O)c(O)c1` [GALLIC ACID] the same measures were 590 µM and “inactive”. Consider `O=c1c(O[C@@H]2O[C@H](CO)[C@@H](O)[C@H](O)[C@H]2O)c(-c2ccc(O)c(O)c2)oc2cc(O)cc(O)c12` [ISOQUERCETIN], for which, in data set [1], the MNTC at 72 h worked out at 430 µM. Also, in data set [2], the inhibition result was “inactive”.

With `O=c1cc(-c2ccc(O)c(O)c2)oc2cc(O)cc(O)c12` [LUTEOLIN], in data set [1], the MNTC at 72 h stood at 700 µM. Besides, the inhibition entry in data set [2] was “inactive”.

Turning to `O=c1c(O)c(-c2cc(O)c(O)c(O)c2)oc2cc(O)cc(O)c12` [MYRICETIN], the MNTC at 72 h in data set [1] was 310 µM. In addition, in data set [2], the TIC came out at 0.31 mM. Regarding `O=c1c(O)c(-c2ccc(O)c(O)c2)oc2cc(O)cc(O)c12` [QUERCETIN], the MNTC at 72 h in data set [1] was < 20 µM. The TIC in data set [2] is 0.33 mM. `O=c1cc(-c2cc(O)c(O)c(O)c2)oc2cc(O)cc(O)c12` [TRICETIN]: the MNTC at 72 h in data set [1] was 40 µM. Also, the inhibition result in data set [2] is “inactive”.
